As a reminder, the MIC is the least concentration at which growth counts as inhibited. Higher therefore signals a less susceptible organism. As usually defined, the IC50 is the concentration needed to halve the response being measured.

Series [1] relates to Staphylococcus aureus. The series is described as follows: Potency index, ratio of MIC for oxacillin to MIC for compound against quinolone-resistant Staphylococcus aureus CCARM 3519 incubated for 24 hrs serial dilution method. In kind it is functional.
For series [2], the system named is Staphylococcus aureus. Nature of the series: Antibacterial activity against quinolone-resistant Staphylococcus aureus CCARM 3505 incubated for 24 hrs serial dilution method. In kind it is functional. Particulars: CCARM 3505, 24 h.
The test system of series [3] is Staphylococcus aureus. Nature of the series: Potency index, ratio of MIC for norfloxacin to MIC for compound against quinolone-resistant Staphylococcus aureus CCARM 3505 incubated for 24 hrs serial dilution method. In kind it is functional.
Series [4] deals with Staphylococcus aureus. Nature of the series: Antibacterial activity against quinolone-resistant Staphylococcus aureus CCARM 3519 incubated for 24 hrs serial dilution method. In kind it is functional. As to conditions: CCARM 3519, 24 h.
Series [5] concerns Staphylococcus aureus. The series is described as follows: Antibacterial activity against Staphylococcus aureus KCTC 503 incubated for 24 hrs serial dilution method. In kind it is functional. As to conditions: KCTC 503, 24 h.
The test system of series [6] is Staphylococcus aureus. Nature of the series: Antibacterial activity against Staphylococcus aureus KCTC 209 incubated for 24 hrs serial dilution method. In kind it is functional. Particulars: KCTC 209, 24 h.
Series [7] concerns Staphylococcus aureus. Nature of the series: Potency index, ratio of MIC for oxacillin to MIC for compound against quinolone-resistant Staphylococcus aureus CCARM 3505 incubated for 24 hrs serial dilution method. In kind it is functional.
The test system of series [8] is Staphylococcus aureus. The series is described as follows: Antibacterial activity against multidrug-resistant Staphylococcus aureus CCARM 3506 incubated for 24 hrs serial dilution method. In kind it is functional. As to conditions: CCARM 3506, 24 h.
Series [9] has as its system Staphylococcus aureus. The series is described as follows: Potency index, ratio of MIC for norfloxacin to MIC for compound against multidrug-resistant Staphylococcus aureus CCARM 3506 incubated for 24 hrs serial dilution method. In kind it is functional.
In series [10] the test system is Staphylococcus aureus. The series is described as follows: Potency index, ratio of MIC for oxacillin to MIC for compound against multidrug-resistant Staphylococcus aureus CCARM 3167 incubated for 24 hrs serial dilution method. In kind it is functional.
Series [11] relates to Staphylococcus aureus. The series is described as follows: Potency index, ratio of MIC for norfloxacin to MIC for compound against quinolone-resistant Staphylococcus aureus CCARM 3519 incubated for 24 hrs serial dilution method. In kind it is functional.
The subject of series [12] is Staphylococcus aureus. The series is described as follows: Antibacterial activity against Staphylococcus aureus RN 4220 incubated for 24 hrs serial dilution method. In kind it is functional. Particulars: RN 4220, 24 h.
Series [13] concerns Staphylococcus aureus. Nature of the series: Antibacterial activity against multidrug-resistant Staphylococcus aureus CCARM 3167 incubated for 24 hrs serial dilution method. As to conditions: CCARM 3167, 24 h. In kind it is functional.
The test system of series [14] is Staphylococcus aureus. The series is described as follows: Potency index, ratio of MIC for oxacillin to MIC for compound against multidrug-resistant Staphylococcus aureus CCARM 3506 incubated for 24 hrs serial dilution method. In kind it is functional.
Series [15] relates to Escherichia coli. The series is described as follows: Antibacterial activity against Escherichia coli 1356 incubated for 24 hrs serial dilution method. In kind it is functional. Particulars: Escherichia coli, 1356, 24 h.
Series [16] deals with Staphylococcus aureus. Nature of the series: Potency index, ratio of MIC for norfloxacin to MIC for compound against multidrug-resistant Staphylococcus aureus CCARM 3167 incubated for 24 hrs serial dilution method. In kind it is functional.
The test system of series [17] is HeLa. Nature of the series: Toxicity against human HeLa cells at 2 ug/ml incubated for 48 hrs by MTT assay. In kind it is cell-based. Put shortly:
(§1)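 HeLa cells kept in DMEM with 10% FBS and penicillin-streptomycin (100 U/mL) at 37 °C, 5% CO₂, split with 0.25% trypsin at 80–90% confluence. After 3 passages, about 1 × 10⁴ cells per well were seeded and left overnight to attach. Compound exposure 48 h. MTT (5 mg/mL in PBS) added for 4 h, formazan dissolved in DMSO, OD read at 570 nm.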
A general note: Tetrazolium assays rely on reduction of a dye to a coloured formazan, in cell work by metabolically active cells.

The test system of series [18] is HeLa. The series is described as follows: Toxicity against human HeLa cells at 1 ug/ml incubated for 48 hrs by MTT assay. In kind it is cell-based. Put shortly: as §1
Series [19] in a line: Toxicity against human HeLa cells incubated for 48 hrs by MTT assay. In kind it is cell-based. Put shortly: as §1
The test system of series [20] is Escherichia coli. The series is described as follows: Antibacterial activity against Escherichia coli 1356 at 64 ug/ml incubated for 24 hrs serial dilution method. In kind it is functional, organism-based.
Series [21] concerns Staphylococcus aureus. The series is described as follows: Antibacterial activity against Staphylococcus aureus RN 4220 at 64 ug/ml incubated for 24 hrs serial dilution method. In kind it is functional, organism-based.
In series [22] the test system is Staphylococcus aureus. The series is described as follows: Antibacterial activity against Staphylococcus aureus KCTC 209 at 64 ug/ml incubated for 24 hrs serial dilution method. In kind it is functional, organism-based.
In series [23] the test system is Staphylococcus aureus. Nature of the series: Antibacterial activity against quinolone-resistant Staphylococcus aureus CCARM 3519 at 64 ug/ml incubated for 24 hrs serial dilution method. In kind it is functional, organism-based.
Series [24] relates to Staphylococcus aureus. The series is described as follows: Antibacterial activity against Staphylococcus aureus KCTC 503 at 64 ug/ml incubated for 24 hrs serial dilution method. In kind it is functional, organism-based.
Series [25] has as its system Staphylococcus aureus. Nature of the series: Antibacterial activity against multidrug-resistant Staphylococcus aureus CCARM 3167 at 64 ug/ml incubated for 24 hrs serial dilution method. In kind it is functional, organism-based.
Series [26] deals with Staphylococcus aureus. Nature of the series: Antibacterial activity against multidrug-resistant Staphylococcus aureus CCARM 3506 at 64 ug/ml incubated for 24 hrs serial dilution method. In kind it is functional, organism-based.
For series [27], the system named is Staphylococcus aureus. Nature of the series: Antibacterial activity against quinolone-resistant Staphylococcus aureus CCARM 3505 at 64 ug/ml incubated for 24 hrs serial dilution method. In kind it is functional, organism-based.

≈ marks a conversion by molar mass, not a printed value. Calls of active or inactive are those of the source. No cut-off for these calls is given here. Some results are limits rather than exact numbers.

Turning to `Cc1ccc(Oc2c(/C=C3\SC(=S)N([C@@H](Cc4c[nH]c5ccccc45)C(=O)O)C3=O)c(C)nn2-c2ccccc2)c(C)c1`, the Ratio with Staphylococcus aureus [1] was determined as 64; in the series with Staphylococcus aureus [3], 4; in the series with Staphylococcus aureus [7] it was 64; in the series with Staphylococcus aureus [9] it was 4; with Staphylococcus aureus [10], 64; in the series on Staphylococcus aureus [11], 4. In addition, the Ratio in the series on Staphylococcus aureus [14] is listed as 64; with Staphylococcus aureus [16], 4. Also, the MIC is 1 µg/mL (≈ 1.64 µM) in the series with Staphylococcus aureus [2]; 1 µg/mL (≈ 1.64 µM) in the series on Staphylococcus aureus [4]; greater than 64 µg/mL against Staphylococcus aureus [5]; greater than 64 µg/mL against Staphylococcus aureus [6]; 1 µg/mL (≈ 1.64 µM) against Staphylococcus aureus [8]; 2 µg/mL (≈ 3.29 µM) against Staphylococcus aureus [12]. In addition, the figures for the MIC against Staphylococcus aureus [13] and with Escherichia coli [15] were 1 µg/mL (≈ 1.64 µM) and greater than 64 µg/mL, respectively.

Take `Cc1nn(-c2ccccc2)c(Oc2ccc(Br)cc2)c1/C=C1\SC(=S)N([C@@H](Cc2c[nH]c3ccccc23)C(=O)O)C1=O`: the Ratio was found to be 64 with Staphylococcus aureus [1]; 4 in the series with Staphylococcus aureus [3]; 64 in the series with Staphylococcus aureus [7]; 4 with Staphylococcus aureus [9]; 64 in the series with Staphylococcus aureus [10]; 4 in the series on Staphylococcus aureus [11]. In addition, the Ratio was found to be 64 in the series with Staphylococcus aureus [14] and 4 with Staphylococcus aureus [16]. The MIC in the series on Staphylococcus aureus [2] is 1 µg/mL (≈ 1.52 µM); in the series with Staphylococcus aureus [4], 1 µg/mL (≈ 1.52 µM); in the series with Staphylococcus aureus [5] it was greater than 64 µg/mL; against Staphylococcus aureus [6], greater than 64 µg/mL; in the series on Staphylococcus aureus [8], 1 µg/mL (≈ 1.52 µM); against Staphylococcus aureus [12], 2 µg/mL (≈ 3.03 µM). The MIC was 1 µg/mL (≈ 1.52 µM) against Staphylococcus aureus [13] and greater than 64 µg/mL in the series on Escherichia coli [15].

Turning to `Cc1nn(-c2ccccc2)c(Oc2ccc(Cl)cc2Cl)c1/C=C1\SC(=S)N([C@@H](Cc2c[nH]c3ccccc23)C(=O)O)C1=O`, the Ratio with Staphylococcus aureus [1] turned out to be 64; with Staphylococcus aureus [3] it was 4; in the series with Staphylococcus aureus [7] it was 64; in the series on Staphylococcus aureus [9], 4; in the series with Staphylococcus aureus [10], 64; with Staphylococcus aureus [11] it was 4. Further, the Ratio was 64 in the series with Staphylococcus aureus [14] and 4 in the series with Staphylococcus aureus [16]. Also, the MIC against Staphylococcus aureus [2] was 1 µg/mL (≈ 1.54 µM); in the series on Staphylococcus aureus [4], 1 µg/mL (≈ 1.54 µM); against Staphylococcus aureus [5], greater than 64 µg/mL; with Staphylococcus aureus [6], greater than 64 µg/mL; against Staphylococcus aureus [8] it was 1 µg/mL (≈ 1.54 µM); in the series on Staphylococcus aureus [12], 2 µg/mL (≈ 3.08 µM). Besides, the MIC in the series with Staphylococcus aureus [13] was 1 µg/mL (≈ 1.54 µM); with Escherichia coli [15] it was greater than 64 µg/mL. In addition, the Activity entry with HeLa [17] and in the series on HeLa [18] was “Non-toxic” throughout. Besides, in series [19] (read-out: IC50), the concentration for half-maximal inhibition (IC50) at 48 h turned out to be 5.76 µg/mL (≈ 8.87 µM).

Take `Cc1nn(-c2ccccc2)c(Oc2ccc(Cl)cc2Cl)c1/C=C1\SC(=S)N([C@@H](Cc2ccccc2)C(=O)O)C1=O`: the Ratio was found to be 32 in the series on Staphylococcus aureus [1]; 8 in the series on Staphylococcus aureus [3]; 32 in the series with Staphylococcus aureus [7]; 8 with Staphylococcus aureus [9]; 32 with Staphylococcus aureus [10]; 8 in the series on Staphylococcus aureus [11]. In addition, the values for the Ratio in the series on Staphylococcus aureus [14] and with Staphylococcus aureus [16] were 32 and 8, respectively. Besides, the MIC in the series on Staphylococcus aureus [2] was 2 µg/mL (≈ 3.28 µM); in the series with Staphylococcus aureus [4], 2 µg/mL (≈ 3.28 µM); in the series with Staphylococcus aureus [5], greater than 64 µg/mL; with Staphylococcus aureus [6], greater than 64 µg/mL; against Staphylococcus aureus [8] it was 1 µg/mL (≈ 1.64 µM); in the series on Staphylococcus aureus [12], 2 µg/mL (≈ 3.28 µM). For the same compound, the MIC is 1 µg/mL (≈ 1.64 µM) against Staphylococcus aureus [13] and greater than 64 µg/mL with Escherichia coli [15]. Moreover, the Activity entry in the series with HeLa [17] and in the series on HeLa [18] was “Non-toxic” throughout. The compound also registered a concentration for half-maximal inhibition (IC50) at 48 h in [19] of 3.54 µg/mL (≈ 5.8 µM).

Regarding `Cc1nn(-c2ccccc2)c(Oc2ccc(Cl)cc2Cl)c1C=O`, the outcome with Escherichia coli [20], in the series with Staphylococcus aureus [21], in the series on Staphylococcus aureus [22], in the series on Staphylococcus aureus [23], in the series on Staphylococcus aureus [24] and with Staphylococcus aureus [25] was inactive. Also, the result in the series on Staphylococcus aureus [26] and with Staphylococcus aureus [27] was inactive.

(Values after ChEMBL document CHEMBL2203015, “Synthesis and biological evaluation of 5-aryloxypyrazole derivatives bearing a rhodanine-3-aromatic acid as potential antimicrobial agents” (Bioorg Med Chem Lett, 2012).)
